In ChEMBL document CHEMBL4007456, “Heterocyclyl Tetracyclines. 1. 7-Trifluoromethyl-8-Pyrrolidinyltetracyclines: Potent, Broad Spectrum Antibacterial Agents with Enhanced Activity against Pseudomonas aeruginosa” (2017):
In brackets after ≈: the same amount, converted by molar mass.

The molecules below were run on Pseudomonas aeruginosa (assay: Antibacterial activity against Pseudomonas aeruginosa PA1145 in BALB/c mouse model of lung infection administered as iv bid for 2 to 12 hrs of post-infection measured after 24 hrs).
Assay type: functional
In short: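 Female BALB/c mice (18–20 g) infected intranasally with ~2 x 10^7 CFU/mouse P. aeruginosa PA1145 (cystic fibrosis isolate) under light anesthesia. Dosing at 2 and 12 h post-infection, IV (compound, tigecycline, amikacin) or intranasal (tobramycin); n = 6 per group. Lungs harvested 24 h after treatment start, homogenized, plated on MacConkey agar, 37 °C overnight; CFU/g lung; Mann-Whitney vs T = 0 h or 24 h controls.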

Row | Structure (SMILES) | MIC [µg/mL]
1 | NCC[C@H](O)C(=O)N[C@@H]1C[C@H](N)[C@@H](O[C@H]2O[C@H](CN)[C@@H](O)[C@H](O)[C@H]2O)[C@H](O)[C@H]1O[C@H]1O[C@H](CO)[C@@H](O)[C@H](N)[C@H]1O [AMIKACIN] | 4 (≈ 6.83 µM)

What follows are molecules tested on Pseudomonas aeruginosa (assay: Antibacterial activity against Pseudomonas aeruginosa PA1145 in BALB/c mouse model of lung infection assessed as reduction in log10CFU per gram of lung at 40 mg/kg, iv bid administered 2 to 12 hrs of post-infection measured after 24 hrs relative to untreated control).
Assay type: functional
In short: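 Female BALB/c mice, 18 to 20 g, infected intranasally under light anesthesia with ~ 2 x 10^7 CFU/mouse of P. aeruginosa PA1145 (cystic fibrosis isolate) in 0.05 mL. Treatment at 2 and 12 h post-infection, IV, or intranasally for tobramycin; n = 6 per group. Lungs harvested 24 h after treatment began, homogenized, plated on MacConkey medium, incubated overnight at 37 °C in 5% CO2. CFU per gram lung compared with T = 24 h untreated control.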

Row | Structure (SMILES) | Activity [deltalog10CFU]
2 | NCC[C@H](O)C(=O)N[C@@H]1C[C@H](N)[C@@H](O[C@H]2O[C@H](CN)[C@@H](O)[C@H](O)[C@H]2O)[C@H](O)[C@H]1O[C@H]1O[C@H](CO)[C@@H](O)[C@H](N)[C@H]1O [AMIKACIN] | 3.6

Each molecule was assayed on Klebsiella pneumoniae (assay: Antibacterial activity against gram-negative Klebsiella pneumoniae KP153 harboring tet(A) by CLSI method).
Assay type: functional
In short: (§1)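 CLSI broth microdilution MIC in fresh cation-adjusted Mueller Hinton broth, supplemented with defibrinated horse blood where appropriate. Compounds serially diluted in sterile deionized water. Runs accepted when comparator antibiotics against ATCC quality-control strains fell within recommended ranges.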

Row | Structure (SMILES) | MIC [µg/mL]
3 | CN1CCCC1c1cc(O)c2c(c1Cl)C[C@H]1C[C@H]3[C@H](N(C)C)C(O)=C(C(N)=O)C(=O)[C@@]3(O)C(O)=C1C2=O (some centres not stated) | 0.5 (≈ 0.94 µM)

What follows are molecules tested on Klebsiella pneumoniae (assay: Antibacterial activity against gram-negative Klebsiella pneumoniae KP194 by CLSI method).
Assay type: functional
In short: (§2)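 Broth microdilution MIC per CLSI in cation-adjusted Mueller Hinton broth, prepared fresh and held at 4 °C. Defibrinated horse blood added where appropriate. Compounds serially diluted in sterile deionized water. Strains from ATCC unless otherwise noted. Runs accepted when comparator antibiotics fell within QC ranges for ATCC quality control strains.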

Row | Structure (SMILES) | MIC [µg/mL]
4 | CN1CCCC1c1cc(O)c2c(c1Cl)C[C@H]1C[C@H]3[C@H](N(C)C)C(O)=C(C(N)=O)C(=O)[C@@]3(O)C(O)=C1C2=O (some centres not stated) | 8 (≈ 15 µM)

These molecules were tested on Proteus mirabilis (assay: Antibacterial activity against gram-negative Proteus mirabilis PM122 by CLSI method).
Assay type: functional
In short: (§3)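 Defibrinated horse blood added where appropriate. Compounds serially diluted in sterile deionized water. Strains from ATCC unless otherwise noted. Runs accepted when comparator antibiotics fell within QC ranges for ATCC quality control strains.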

Row | Structure (SMILES) | MIC [µg/mL]
5 | CN1CCCC1c1cc(O)c2c(c1Cl)C[C@H]1C[C@H]3[C@H](N(C)C)C(O)=C(C(N)=O)C(=O)[C@@]3(O)C(O)=C1C2=O (some centres not stated) | 0.5 (≈ 0.94 µM)

The molecules below were run on Pseudomonas aeruginosa (assay: Antibacterial activity against gram-negative Pseudomonas aeruginosa PA169 by CLSI method).
Assay type: functional
In short: as §3

Row | Structure (SMILES) | MIC [µg/mL]
6 | CN1CCCC1c1cc(O)c2c(c1Cl)C[C@H]1C[C@H]3[C@H](N(C)C)C(O)=C(C(N)=O)C(=O)[C@@]3(O)C(O)=C1C2=O (some centres not stated) | 16 (≈ 30.1 µM)

Each molecule was assayed on Acinetobacter baumannii (assay: Antibacterial activity against gram-negative Acinetobacter baumannii AB250 by CLSI method).
Assay type: functional
In short: as §2

Row | Structure (SMILES) | MIC [µg/mL]
7 | CN1CCCC1c1cc(O)c2c(c1Cl)C[C@H]1C[C@H]3[C@H](N(C)C)C(O)=C(C(N)=O)C(=O)[C@@]3(O)C(O)=C1C2=O (some centres not stated) | 0.5 (≈ 0.94 µM)

Each molecule was assayed on Stenotrophomonas maltophilia (assay: Antibacterial activity against gram-negative Stenotrophomonas maltophilia SM256 by CLSI method).
Assay type: functional
In short: as §2

Row | Structure (SMILES) | MIC [µg/mL]
8 | CN1CCCC1c1cc(O)c2c(c1Cl)C[C@H]1C[C@H]3[C@H](N(C)C)C(O)=C(C(N)=O)C(=O)[C@@]3(O)C(O)=C1C2=O (some centres not stated) | 0.125 (≈ 0.235 µM)

These molecules were tested on Burkholderia cenocepacia (assay: Antibacterial activity against gram-negative Burkholderia cenocepacia BC240 by CLSI method).
Assay type: functional
In short: as §3

Row | Structure (SMILES) | MIC [µg/mL]
9 | CN1CCCC1c1cc(O)c2c(c1Cl)C[C@H]1C[C@H]3[C@H](N(C)C)C(O)=C(C(N)=O)C(=O)[C@@]3(O)C(O)=C1C2=O (some centres not stated) | 8 (≈ 15 µM)

These molecules were tested on Staphylococcus aureus (assay: Antibacterial activity against gram-positive Staphylococcus aureus SA101 by CLSI method).
Assay type: functional
In short: as §2

Row | Structure (SMILES) | MIC [µg/mL]
10 | CN1CCCC1c1cc(O)c2c(c1Cl)C[C@H]1C[C@H]3[C@H](N(C)C)C(O)=C(C(N)=O)C(=O)[C@@]3(O)C(O)=C1C2=O (some centres not stated) | 0.125 (≈ 0.235 µM)

The molecules below were run on Staphylococcus aureus (assay: Antibacterial activity against gram-positive Staphylococcus aureus SA161 harboring tet(M) by CLSI method).
Assay type: functional
In short: as §1

Row | Structure (SMILES) | MIC [µg/mL]
11 | CN1CCCC1c1cc(O)c2c(c1Cl)C[C@H]1C[C@H]3[C@H](N(C)C)C(O)=C(C(N)=O)C(=O)[C@@]3(O)C(O)=C1C2=O (some centres not stated) | 1 (≈ 1.88 µM)

These molecules were tested on Staphylococcus aureus (assay: Antibacterial activity against gram-positive Staphylococcus aureus SA158 harboring tet(K) by CLSI method).
Assay type: functional
In short: as §1

Row | Structure (SMILES) | MIC [µg/mL]
12 | CN1CCCC1c1cc(O)c2c(c1Cl)C[C@H]1C[C@H]3[C@H](N(C)C)C(O)=C(C(N)=O)C(=O)[C@@]3(O)C(O)=C1C2=O (some centres not stated) | ≤ 0.0156

These molecules were tested on Enterococcus faecalis (assay: Antibacterial activity against gram-positive Enterococcus faecalis EF159 harboring tet(M) by CLSI method).
Assay type: functional
In short: as §1

Row | Structure (SMILES) | MIC [µg/mL]
13 | CN1CCCC1c1cc(O)c2c(c1Cl)C[C@H]1C[C@H]3[C@H](N(C)C)C(O)=C(C(N)=O)C(=O)[C@@]3(O)C(O)=C1C2=O (some centres not stated) | 1 (≈ 1.88 µM)

These molecules were tested on Streptococcus pneumoniae (assay: Antibacterial activity against gram-positive Streptococcus pneumoniae SP160 harboring tet(M) by CLSI method).
Assay type: functional
In short: as §1

Row | Structure (SMILES) | MIC [µg/mL]
14 | CN1CCCC1c1cc(O)c2c(c1Cl)C[C@H]1C[C@H]3[C@H](N(C)C)C(O)=C(C(N)=O)C(=O)[C@@]3(O)C(O)=C1C2=O (some centres not stated) | 0.5 (≈ 0.94 µM)

Each molecule was assayed on Streptococcus pneumoniae (assay: Antibacterial activity against gram-positive Streptococcus pneumoniae SP193 by CLSI method).
Assay type: functional
In short: as §2

Row | Structure (SMILES) | MIC [µg/mL]
15 | CN1CCCC1c1cc(O)c2c(c1Cl)C[C@H]1C[C@H]3[C@H](N(C)C)C(O)=C(C(N)=O)C(=O)[C@@]3(O)C(O)=C1C2=O (some centres not stated) | ≤ 0.0156

The molecules below were run on Escherichia coli (assay: Antibacterial activity against gram-negative Escherichia coli EC107 by CLSI method).
Assay type: functional
In short: as §2

Row | Structure (SMILES) | MIC [µg/mL]
16 | CN1CCCC1c1cc(O)c2c(c1Cl)C[C@H]1C[C@H]3[C@H](N(C)C)C(O)=C(C(N)=O)C(=O)[C@@]3(O)C(O)=C1C2=O (some centres not stated) | ≤ 0.0156

These molecules were tested on Escherichia coli (assay: Antibacterial activity against gram-negative Escherichia coli EC155 harboring tet(A) by CLSI method).
Assay type: functional
In short: as §1

Row | Structure (SMILES) | MIC [µg/mL]
17 | CN1CCCC1c1cc(O)c2c(c1Cl)C[C@H]1C[C@H]3[C@H](N(C)C)C(O)=C(C(N)=O)C(=O)[C@@]3(O)C(O)=C1C2=O (some centres not stated) | 1 (≈ 1.88 µM)
